ChEMBL document CHEMBL3751847, “Novel naphtho[2,1-d]oxazole-4,5-diones as NQO1 substrates with improved aqueous solubility: Design, synthesis, and in vivo antitumor evaluation” (Bioorg Med Chem, 2016)
pIC50: −log10 of the molar value. ≈ marks a conversion by molar mass, not a printed value. Calls of active or inactive are those of the source. The rule behind the calls is not given here.

Experiments:
[1] = Lipophilicity, log D of compound at pH 7.4; assay type: physicochemical; conditions: buffer
In short: (§1)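 Neutral aqueous solubility and log D at pH 7.4 by Avdeef–Bucher potentiometric titration on a Gemini Profiler.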

[2] = Solubility of compound in diluted hydrochloric acid buffer solution at pH 3 at 25 deg C for 8 hrs; assay type: physicochemical
In short: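 Compounds shaken in diluted hydrochloric acid buffer at pH 3, 25 °C for 8 h.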

[3] = Intrinsic aqueous solubility of compound by Avdeef-Bucher potentiometric titration assay; assay type: physicochemical; conditions: aqueous solution; read-out: Intrinsic_solubility; in short: as §1
[4] = molecular target: T1, NAD(P)H dehydrogenase [quinone] 1 (Homo sapiens, UniProt P15559); test: Drug metabolism assessed as recombinant human NQO1-mediated NADPH oxidation to NADP+ per micromol of protein preincubated for 3 mins followed by NADPH addition measured at 2 s intervals for 5 mins by enzyme labelling instrument-based assay; assay type: ADME
T1 sequence (P15559 whole entry): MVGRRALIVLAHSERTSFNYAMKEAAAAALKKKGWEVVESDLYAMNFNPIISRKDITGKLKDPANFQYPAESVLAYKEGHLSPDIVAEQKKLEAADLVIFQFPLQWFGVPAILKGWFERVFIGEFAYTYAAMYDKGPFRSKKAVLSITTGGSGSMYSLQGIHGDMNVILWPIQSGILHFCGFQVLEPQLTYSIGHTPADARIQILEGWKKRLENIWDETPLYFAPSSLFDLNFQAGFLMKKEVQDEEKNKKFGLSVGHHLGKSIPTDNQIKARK
In short: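 NADPH recycling assay: quinones 0.1–50 µmol·L-1 with recombinant human NQO1 1.4 µg/mL in 50 mmol·L-1 potassium phosphate pH 7.4, 3 min preincubation, reaction started with NADPH 400 µmol·L-1; A340 every 2 s for 5 min at 22–25 °C. Slopes from linear 20 s–1 min, compared with no-compound reactions; at least triplicate.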

A549 [5] = test: Cytotoxicity against human A549 cells expressing NQO1 after 2 hrs by MTT assay; assay type: functional, cell-based; conditions: A549, 2 h
In short: (§2)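 MTT assay: cells in RPMI 1640 + 10% FBS seeded at 10,000 cells/mL, attached 16 h, exposed to compound in triplicate for 2 h, washed out, then grown 72 h at 37 °C, 5% CO2; MTT 4 h, formazan in DMSO, A560. Dicoumarol cotreatment 25 µmol·L-1 for 2 h. IC50 from semilog plots of percent control.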

A549 [6] = test: Antitumor activity against human A549 cells xenografted in athymic nude mouse assessed as tumor growth inhibition at 30 mg/kg, iv administered every other day over 21 days relative to vehicle control; assay type: functional; conditions: 504 h, read-out: TGI
In short: (§3)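 Athymic nude mice (7–8 weeks) given 5 × 10^6 log-phase A549 cells in the flank; randomized at mean tumor ~100 mm3 (5 mice/group) to vehicle, 15 or 30 mg/kg test agent in dilute HCl buffer pH 3, or positive control in saline; tail-vein injection every other day for three weeks. Caliper volume = a × b²/2, measured daily; wet tumor weight after euthanasia. TGI from weight; T/C = RTV(treated)/RTV(control) × 100, RTV = VT/V0.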

[7] = molecular target: T1, NAD(P)H dehydrogenase [quinone] 1; test: Binding affinity to recombinant human NQO1 assessed as induction of ROS generation by measuring reduction of cytochrome C per min per mg of NQO1 by spectrophotometric analysis
In short: (§4)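 Superoxide via cytochrome c reduction at 550 nm: 30 µmol·L-1 cytochrome c, 0.2 mmol·L-1 NADPH, recombinant human NQO1 0.1–3.0 µg/mL, quinone 25 µmol·L-1 in 25 mmol·L-1 Tris-HCl pH 7.4 with 0.7 mg/mL BSA and 0.1% Tween-20; dicoumarol 25 µmol·L-1 where stated. Initial rates from linear 0–30 s; at least triplicate.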

A549 [8] = test: Antitumor activity against human A549 cells xenografted in athymic nude mouse assessed as tumor proliferation rate at 30 mg/kg, iv administered every other day over 21 days relative to vehicle-treated control; assay type: functional; in short: as §3
Mus musculus [9] = test: Hepatotoxicity in athymic nude mouse at 15 to 30 mg/kg, iv administered every other day over 21 days relative to vehicle control; assay type: toxicity, organism-based; conditions: in vivo, 504 h
In short: (§5)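 A549 xenograft nude mice, 5/group, dosed 15 or 30 mg/kg by tail vein every other day for three weeks in dilute HCl buffer pH 3; vehicle group as reference. Body weight tracked over treatment; liver examined for toxic signs.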

A549 [10] = test: Cytotoxicity against human A549 cells expressing NQO1 after 2 hrs in presence of dicoumarol by MTT assay; assay type: functional, cell-based; conditions: A549, 2 h; in short: as §2
NCI-H596 = test: Cytotoxicity against NQO1-deficient human NCI-H596 cells after 2 hrs by MTT assay; assay type: cell-based; conditions: NCI-H596, 2 h; in short: as §2
Mus musculus [11] = test: Toxicity in athymic nude mouse assessed as body weight loss at 15 to 30 mg/kg, iv administered every other day over 21 days relative to vehicle control; assay type: organism-based; conditions: in vivo, 504 h; in short: as §5
[12] = Cytotoxicity against human L02 cells after 2 hrs by MTT assay; assay type: cell-based; conditions: L02, 2 h; in short: as §2
[13] = molecular target: T1, NAD(P)H dehydrogenase [quinone] 1; test: Binding affinity to recombinant human NQO1 assessed as induction of ROS generation by measuring reduction of cytochrome C per min per mg of NQO1 by spectrophotometric analysis in presence of NQO1 inhibitor dicoumarol; in short: as §4
[14] = Selectivity ratio of IC50 for NQO1-deficient human NCI-H596 cells to IC50 for human A549 cells expressing NQO1; assay type: cell-based
In short: (§6)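 IC50 ratios from the 2 h-exposure/72 h MTT assay: A549 IC50 with 25 µmol·L-1 dicoumarol cotreatment divided by IC50 without; or H596 IC50 divided by A549 IC50.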

A549 [15] = test: Ratio of IC50 for human A549 cells expressing NQO1 in presence of NQO1 inhibitor dicoumarol to IC50 for human A549 cells expressing NQO1 in absence of NQO1 inhibitor dicoumarol; assay type: functional; in short: as §6
A549 [16] = test: Antitumor activity against human A549 cells xenografted in athymic nude mouse assessed as tumor growth inhibition at 15 mg/kg, iv administered every other day over 21 days relative to vehicle control; assay type: functional, organism-based; in short: as §3
A549 [17] = test: Antitumor activity against human A549 cells xenografted in athymic nude mouse assessed as tumor volume at 30 mg/kg, iv administered every other day over 21 days (reference value: 1085.8 +/- 298.3 mm'3); assay type: functional; in short: as §3

| Compound | logD [1] | solubility at 8 h [2] | Drug metabolism [4] | pIC50 (A549 [5]) | further results |
| --- | --- | --- | --- | --- | --- |
| O=C1C(=O)c2nc(CNc3cccc(F)c3)oc2-c2ccccc21 | 3.18 | < 100 µg/mL | 1391 µmol/min | 5.28 | solubility [3]: 44 µg/mL (≈ 137 µM) |
| CCc1nc2c(o1)-c1ccccc1C(=O)C2=O | – | – | 955 µmol/min | 5.12 | – |
| CC1(C)CCC2=C(O1)c1ccccc1C(=O)C2=O [LAPACHONE] | 2.85 | < 100 µg/mL | 1210 µmol/min | 5.43 | inhibition in vivo at 30 mg/kg (A549 [6]): 70.1%; Activity [7]: Active; T/C (A549 [8]): 29.5% |
| CN(C)Cc1nc2c(o1)-c1ccccc1C(=O)C2=O | – | > 100 µg/mL | 939 µmol/min | 5.06 | – |
| O=C1C(=O)c2nc(CN3CCN(Cc4ccccc4)CC3)oc2-c2ccccc21 | 1.88 | > 500 µg/mL | 1360 µmol/min | 5.34 | Activity (Mus musculus [9]): Non-toxic; inhibition in vivo at 30 mg/kg (A549 [6]): 55.6%; pIC50 (A549 [10]): 4.19; Activity [7]: Active; pIC50 (NCI-H596): 4.24; Activity (Mus musculus [11]): Non-toxic; pIC50 [12]: 4.15; Activity [13]: Not Active; Ratio IC50 [14]: > 12; solubility [3]: 125 µg/mL (≈ 323 µM); Ratio IC50 (A549 [15]): >7; T/C (A549 [8]): 41.4%; TGI (A549 [16]): Active; Activity (A549 [17]): 440.8 mm3 |
| Cc1nc2c(o1)-c1ccccc1C(=O)C2=O | – | – | 1202 µmol/min | 4.70 | – |
| O=C1C(=O)c2nc(CN3CCOCC3)oc2-c2ccccc21 | – | > 100 µg/mL | 686 µmol/min | 5.16 | – |
| O=C1C(=O)c2nc(CN3CCN(c4ccccc4)CC3)oc2-c2ccccc21 | – | > 100 µg/mL | 1139 µmol/min | 5.12 | – |

Continued, in another order:

| logD [1] | solubility at 8 h [2] | Drug metabolism [4] | Compound | pIC50 (A549 [5]) | further results |
| --- | --- | --- | --- | --- | --- |
| 2.65 | < 100 µg/mL | 1522 µmol/min | O=C1C(=O)c2nc(CNc3ccc(Cl)cc3)oc2-c2ccccc21 | 4.72 | solubility [3]: 38 µg/mL (≈ 112 µM) |
| – | > 100 µg/mL | 1063 µmol/min | COc1ccc(NCc2nc3c(o2)-c2ccccc2C(=O)C3=O)cc1 | 4.89 | – |
| – | > 100 µg/mL | 955 µmol/min | COc1cccc(NCc2nc3c(o2)-c2ccccc2C(=O)C3=O)c1 | 4.82 | – |
| – | > 100 µg/mL | 968 µmol/min | Cc1ccc(NCc2nc3c(o2)-c2ccccc2C(=O)C3=O)cc1 | 4.92 | – |
| – | > 100 µg/mL | 990 µmol/min | COc1ccccc1NCc1nc2c(o1)-c1ccccc1C(=O)C2=O | 4.96 | – |
